Where two headings read alike, the source gives them in different places.
How the values were obtained:
UACC903 cells = test: MTS assay of cell proliferation, UACC903; format: cell-based, human; conditions: for IC50: Homo sapiens; for decrease of EC50 due to HNL/BLM combination: UACC903, combination with honokiol (10 μM)
Method in brief: (§1)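 Cells grown in DMEM with 10% FBS at 37 °C and 5% CO2. Plated at 5 × 10^3 per well, grown 24 h, then exposed 24 or 72 h to test compound alone or in pairs: 10 μM bleomycin-type or 250 μM alkylating agent added to the lignan, or 10 μM lignan added to either. DMSO 0.2% final; vehicle controls. MTS/PMS for 4 h; A492; cell-free background. Triplicate; IC50 fit, 95% CI.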

A549 cells = test: MTS assay of cell proliferation, A549; format: cell-based, human; conditions: for IC50: Homo sapiens
Method in brief: as §1

[1] = test system: human cancer cell lines A549, MCF7, PANC-1, UACC903; test: MTS assay of cell proliferation, cell lines not specified; format: cell-based; conditions: combination with honokiol, cell line not specified
Method in brief: as §1

GM12878 cells = test: MTS assay of cell proliferation, GM12878; format: cell-based, human; conditions: for IC50: Homo sapiens
Method in brief: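 Lymphoblasts grown in RPMI 1640 with 15% FBS at 37 °C and 5% CO2. Plated at 5 × 10^3 per well, grown 24 h, then exposed 24 or 72 h to test compound alone or with 10 μM lignan inhibitor added. DMSO 0.2% final; vehicle controls. MTS/PMS in PBS pH 7.2 for 4 h at 37 °C; A492; cell-free background. Triplicate; normalized absorbance fitted for IC50 with 95% CI.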

MCF7 cells = test: MTS assay of cell proliferation, MCF7; format: cell-based, human; conditions: for IC50: Homo sapiens; for decrease of EC50 due to HNL/BLM combination: MCF7, combination with honokiol (10 μM)
Method in brief: as §1

PANC1 cells = test: MTS assay of cell proliferation, PANC1; format: cell-based, human; conditions: for IC50: Homo sapiens
Method in brief: as §1

pol β = conditions: linear mixed-mode inhibition mechanism; cited from earlier work
[2] = PANC1, combination with honokiol (10 μM)

Cn1nnc2c(C(N)=O)ncn2c1=O [TMZ, temozolomide]
IC50 (UACC903 cells; UACC-903, 24 h, read-out: −log(IC50) (95% CI), UACC903, 24 h, tested compound alone (converted)): 631 µM
IC50 (UACC903 cells; UACC-903, 72 h, read-out: −log(IC50) (95% CI), UACC903, 72 h, tested compound alone (converted)): 316 µM
IC50 (A549 cells; A549, 24 h, read-out: −log(IC50) (95% CI), A549, 24 h, tested compound alone (converted)): 398 µM
IC50 (A549 cells; A549, 72 h, read-out: −log(IC50) (95% CI), A549, 72 h, tested compound alone (converted)): 251 µM
decrease of EC50 due to HNL/TMZ combination [1]: up to three-fold
decrease of EC50 due to HNL/TMZ combination ([1]; listed as temozolomide): three-fold
IC50 (GM12878 cells; 24 h, read-out: −log(IC50) (95% CI), GM12878, 24 h, tested compound alone (converted)): < 1000 µM
IC50 (GM12878 cells; 72 h, read-out: −log(IC50) (95% CI), GM12878, 72 h, tested compound alone (converted)): 316 µM
IC50 (MCF7 cells; MCF7, 24 h, read-out: −log(IC50) (95% CI), MCF7, 24 h, tested compound alone (converted)): 501 µM
IC50 (MCF7 cells; MCF7, 72 h, read-out: −log(IC50) (95% CI), MCF7, 72 h, tested compound alone (converted)): 200 µM
IC50 (PANC1 cells; PANC-1, 24 h, read-out: −log(IC50) (95% CI), PANC1, 24 h, tested compound alone (converted)): 316 µM
IC50 (PANC1 cells; PANC-1, 72 h, read-out: −log(IC50) (95% CI), PANC1, 72 h, tested compound alone (converted)): 158 µM
decrease of EC50 due to HNL/TMZ combination (PANC1 cells; [2]): up to three-fold

C=C(C)[C@@H]1CC[C@]2(C)[C@H](CC=C3[C@@H]4C[C@@](C)(C(=O)O)CC[C@]4(C)CC[C@]32C)[C@@]1(C)CCC(=O)O [koetjapic acid]
Ki (pol β): low micromolar range

bleomycin [BLM]
−log(IC50) (95% CI) (UACC903 cells; UACC903, 24 h, supplemented with 10 μM HNL): 5.5 (5.4, 5.7)
−log(IC50) (95% CI) (UACC903 cells; UACC903, 24 h, tested compound alone): 4.9 (4.7, 5.0)
−log(IC50) (95% CI) (UACC903 cells; UACC903, 72 h, supplemented with 10 μM HNL): 6.3 (6.0, 6.5)
−log(IC50) (95% CI) (UACC903 cells; UACC903, 72 h, tested compound alone): 5.22 (5.1, 5.4)
decrease of EC50 due to HNL/BLM combination (UACC903 cells): up to 10 fold
decrease of EC50 due to HNL/BLM combination (UACC903 cells; listed as bleomycin): 10 fold
−log(IC50) (95% CI) (A549 cells; A549, 24 h, supplemented with 10 μM HNL): 5.30 (5.18, 5.43)
−log(IC50) (95% CI) (A549 cells; A549, 24 h, tested compound alone): 4.8 (4.7, 5.0)
−log(IC50) (95% CI) (A549 cells; A549, 72 h, supplemented with 10 μM HNL): 5.6 (5.5, 5.7)
−log(IC50) (95% CI) (A549 cells; A549, 72 h, tested compound alone): 5.2 (5.0, 5.3)
−log(IC50) (95% CI) (GM12878 cells; GM12878, 24 h, supplemented with 10 μM HNL): 4.2 (4.0, 4.3)
−log(IC50) (95% CI) (GM12878 cells; GM12878, 24 h, tested compound alone): 4.1 (3.91, 4.3)
−log(IC50) (95% CI) (GM12878 cells; GM12878, 72 h, supplemented with 10 μM HNL): 4.20 (4.0, 4.4)
−log(IC50) (95% CI) (GM12878 cells; GM12878, 72 h, tested compound alone): 4.1 (4.0, 4.3)
−log(IC50) (95% CI) (MCF7 cells; MCF7, 24 h, supplemented with 10 μM HNL): 6.0 (5.7, 6.2)
−log(IC50) (95% CI) (MCF7 cells; MCF7, 24 h, tested compound alone): 4.9 (4.8, 5.0)
−log(IC50) (95% CI) (MCF7 cells; MCF7, 72 h, supplemented with 10 μM HNL): 6.3 (6.1, 6.6)
−log(IC50) (95% CI) (MCF7 cells; MCF7, 72 h, tested compound alone): 5.3 (5.2, 5.4)
decrease of EC50 due to HNL/BLM combination (MCF7 cells): up to 10 fold
decrease of EC50 due to HNL/BLM combination (MCF7 cells; listed as bleomycin): 10 fold
−log(IC50) (95% CI) (PANC1 cells; PANC1, 24 h, supplemented with 10 μM HNL): 5.9 (5.7, 6.2)
−log(IC50) (95% CI) (PANC1 cells; PANC1, 24 h, tested compound alone): 4.9 (4.7, 5.1)
−log(IC50) (95% CI) (PANC1 cells; PANC1, 72 h, supplemented with 10 μM HNL): 6.09 (5.9, 6.3)
−log(IC50) (95% CI) (PANC1 cells; PANC1, 72 h, tested compound alone): 5.2 (5.0, 5.3)
decrease of EC50 due to HNL/BLM combination (PANC1 cells; [2]): up to 10 fold
decrease of EC50 due to HNL/BLM combination (PANC1 cells; PANC1, combination with honokiol (10 μM), listed as bleomycin): 10 fold

Reference: publication PMC5665024 (Chemical research in toxicology, 2017)
